The results in this text go back to PubChem BioAssay.

Structures are written as SMILES. The source made the active and inactive calls.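 The calls were made as follows, unless noted: active = fluorescence slope after compound addition differing from the mean of all screened samples at 99.7% confidence, in either direction; inactive = the rest.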

Assay [1] can be described thus: inhibitors of TNFa-induced NFkB p65 translocation, primary screen, imaging, HUVEC, MLSMR starter and 10KST1 sets (AID 438;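 active = inhibition above 20% together with a positive visual image hit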;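 also: compound added about 3h40 before a 20 min TNFalpha stimulation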;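 as to inhibition: signal is the nuclear over cytoplasmic p65 intensity ratio per well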). The settings on record: HUVEC TNFa-induced p65 nuclear translocation; cell count: measured here: nuclei count (cytotoxicity indicator), at 2.08 µM; inhibition: at 2 µM, stronger effect = higher value, 0% TNFa-plus-vehicle, 100% no-TNFa wells.
Assay [2] is described as follows: inhibitors of mutant huntingtin aggregation, primary screen, imaging, exon1htt(103Q)mCFP cells, high-content imaging (AID 483;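 active = visual image review flags a hit and inhibition of aggregation exceeds 20%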;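 also: compound exposure lasted 3 days before fixation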;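 as to nuclei count: percent of the per-plate median nuclei count of sample wells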). The following applies: exon1htt(103Q)mCFP cell line, aggregate imaging, at 2 µM; inhibition of aggregation: stronger effect = higher value; nuclei count: measured here: cell count, toxicity.
Assay [3] can be described thus: inhibitors of E-selectin induction by TNFa, primary screen, imaging, HUVEC, immunofluorescence, MLSMR starter and 10KST1 sets (AID 487;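 active = visually confirmed hit in the image check and inhibition above 20%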;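 as to inhibition: signal is fraction of cell area covered by stained E-selectin grains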;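 as to nuclei count: 100% = median nuclei count of all wells on the same plate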). The following applies: HUVEC TNFalpha-induced E-selectin immunofluorescence imaging, at 2 µM; inhibition: stronger effect = higher value; nuclei count: measured here: cell number, toxicity.
Assay [4] has as its target Voltage-gated potassium channel subunit beta-2 (Rattus norvegicus) (UniProt P62483). Briefly: KvBeta enzyme negative modulators, primary screen, biochemical, NADPH fluorescence (AID 622;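 active = fluorescence slope higher than the sample average by over 3 SD, cut at about -0.22 in these data, passing the limit was not always enough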;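 also: slope of raw intensity against log time taken from 70 to 1610 s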). The following applies: recombinant KvBeta, 4-cyanobenzaldehyde reduction, at 10 µM, stronger effect = higher value.
The target is the same in assay [5]. Briefly: KvBeta positive modulators, primary screen, biochemical, NADPH fluorescence (AID 623;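 active = NADPH fluorescence slope more negative than the mean of all samples by about 3 SD, 99.7% confidence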;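 also: fluorescence intensity change per second fitted from 20 to 320 s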). The following applies: Recombinant KvBeta, NADPH fluorescence decrease slope, 10 min; at 10 µM; stronger effect = lower value.
In assay [6] the target is Alpha-2C adrenergic receptor (Homo sapiens) (UniProt P18825). Put plainly: modulators of alpha2C/GIRK thallium flux, primary screen, cell-based, HEK293 alpha2C/GIRK1/2 (AID 624).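 Also: slope of fluorescence ratio to pre-addition baseline per second over 15 to 24 s.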 The following applies: thallium flux BTC fluorescence, at 10 µM, actives lie on both sides.
Alpha-2C adrenergic receptor (Homo sapiens), sequence (P18825 whole entry, looked up): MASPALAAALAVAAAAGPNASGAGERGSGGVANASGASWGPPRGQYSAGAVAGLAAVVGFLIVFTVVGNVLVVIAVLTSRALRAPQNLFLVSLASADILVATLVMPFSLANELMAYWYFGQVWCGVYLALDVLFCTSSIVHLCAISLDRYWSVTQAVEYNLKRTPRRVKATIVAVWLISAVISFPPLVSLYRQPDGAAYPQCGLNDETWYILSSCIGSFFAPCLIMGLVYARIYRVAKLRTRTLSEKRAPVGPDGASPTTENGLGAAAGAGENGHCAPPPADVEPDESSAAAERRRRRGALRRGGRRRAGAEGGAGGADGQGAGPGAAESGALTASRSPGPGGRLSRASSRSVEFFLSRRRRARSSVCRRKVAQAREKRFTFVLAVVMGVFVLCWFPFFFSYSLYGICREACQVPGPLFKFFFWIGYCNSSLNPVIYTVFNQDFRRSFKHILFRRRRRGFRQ
Assay [7] can be described thus: inhibitors of larval lipid processing in zebrafish, primary screen, whole organism, PED6 fluorescence, gall bladder and intestine (AID 686;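 active = a full or partial loss of lipid-probe fluorescence in the fish gall bladder, intestine or both, judged by eye; inactive = no fluorescence loss, or compound toxic to the fish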;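 also: larvae 5 to 7 days old with five fish per well; signal comes from phospholipase A2 cleavage of quenched PED6 carried via bile; overnight exposure to compound and PED6 before scoring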). The following applies: Zebrafish larvae PED6 lipid processing, fluorescence scoring; screened at 20 µM (by protocol). In a few lines: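 Also added: quenched phospholipase substrate PED6, 100 nM final, ingested by larvae; System: zebrafish larvae, 5-7 d; Quantity: 5 larvae per well; Compound: 20 µM single dose; Schedule: overnight compound and PED6 incubation; Read-out: visual per-well fluorescence inhibition score; Measured by: By-eye fluorescence microscopy; Medium: E3.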

Assay [8] is described as follows: inhibitors of Sendai virus-induced IRF3 signaling, primary screen, TLR/RLR signaling modifier project, cell-based, Sendai virus stimulus, luciferase, 10K MLSCN set (AID 602276;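 active = inhibition at or above 50% at 10 µM; inactive = inhibition below 50%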;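 also: firefly luciferase from ISG56 promoter only with Renilla not read in this screen; 0% = Sendai virus plus DMSO and 100% = medium plus DMSO without virus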). The settings on record: HEK293 RL24 IRF3 luciferase reporter, at 10 µM, stronger effect = higher value.
A short description of assay [9]: inhibitors of poly I:C-induced TLR3 signaling, primary screen, cell-based, poly I:C stimulus, luciferase, 10K MLSCN set (AID 602277;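 active = inhibition of the reporter signal at or above 50%; inactive = inhibition below 50%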). The settings on record: HEK293-TLR3 RL24 IRF3 luciferase reporter, at 10 µM, stronger effect = higher value.

Voltage-gated potassium channel subunit beta-2 (Rattus norvegicus), sequence (P62483 whole entry, looked up): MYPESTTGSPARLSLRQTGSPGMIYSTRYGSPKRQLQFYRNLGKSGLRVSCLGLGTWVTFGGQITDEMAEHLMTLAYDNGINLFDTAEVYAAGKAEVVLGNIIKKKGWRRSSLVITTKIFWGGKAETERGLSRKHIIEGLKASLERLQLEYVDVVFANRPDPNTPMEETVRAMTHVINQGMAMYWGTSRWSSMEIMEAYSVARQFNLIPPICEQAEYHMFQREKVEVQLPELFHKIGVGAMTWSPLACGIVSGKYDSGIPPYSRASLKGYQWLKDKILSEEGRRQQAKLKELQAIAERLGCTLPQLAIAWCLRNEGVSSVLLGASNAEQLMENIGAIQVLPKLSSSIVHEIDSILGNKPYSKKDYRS

Take `N#Cc1c(-c2ccc3c(c2)OCO3)csc1N`: the cell count in assay [1] is 584. The inhibition was -4.7% (inactive) in [1], -102% (inactive) in [3], -35.4% (inactive) in assay [8] and -84.4% (inactive) in [9]. For the same compound, the inhibition of aggregation in [2] was 7.8% (inactive). Also, the nuclei count in assay [2] came to 94%; in assay [3] it was 106%. For the same compound, the fluorescence slope in [4] is -0.451 (inactive). In addition, in assay [5], the NADPH fluorescence slope is -4.4e-05 (inactive). The slope in [6] was 0.00604 (inactive). In assay [7], the call was inactive.

Turning to `CC(N)C12CC3CC(C1)CC(C(C)N)(C3)C2` (stereo not drawn), the cell count in assay [1] was determined as 394. Further, the inhibition in assay [1] was 3% (inactive); in assay [3] it was -14.3% (inactive); in assay [8], 13.4% (inactive); in [9], 13.6% (inactive). Further, the inhibition of aggregation in assay [2] was -16.2% (inactive). The nuclei count came out at 102% in assay [2] and 103% in [3]. Also, the fluorescence slope in assay [4] was -0.38 (inactive). In assay [5], the NADPH fluorescence slope is -6.5e-05 (inactive). Besides, in assay [6], the slope was 0.00438 (inactive). Besides, the compound was called inactive in assay [7].

With `O=C(CSc1n[nH]c(=O)[nH]c1=O)c1ccccc1`, in [1], the cell count was found to be 486. In addition, the inhibition was -5.6% (inactive) in [1], -33.2% (inactive) in assay [3], 1.37% (inactive) in assay [8] and 0.379% (inactive) in assay [9]. The inhibition of aggregation in [2] was 6.7% (inactive). Also, the values for the nuclei count in assay [2] and in assay [3] were 82% and 99.8%, respectively. Also, the fluorescence slope in assay [4] is -0.34 (inactive). Further, in assay [5], the NADPH fluorescence slope was -4e-05 (inactive). Further, the slope in assay [6] is 0.00685 (inactive). Besides, in assay [7], the compound was classed as inactive.

Turning to `O=C(Nc1ccc2[nH]c3c(c2c1)CCCC3)c1ccco1`, the cell count in assay [1] is 446. The inhibition was -20.5% (inactive) in assay [1], 78.9% (active) in [3], -30.4% (inactive) in assay [8] and -98.2% (inactive) in assay [9]. In addition, the inhibition of aggregation in assay [2] is 31% (inactive). Moreover, the nuclei count in assay [2] is 85.7%; in assay [3], 103%. In addition, the fluorescence slope in [4] is -0.288 (inactive). Besides, the NADPH fluorescence slope in assay [5] was -4.7e-05 (inactive). Also, the slope in assay [6] is 0.00582 (inactive). In addition, the result in [7] was inactive.

Take `COCCn1nnnc1SCC(=O)N1CCCCC1`: the cell count in [1] came to 344. In addition, the inhibition is 1.6% (inactive) in [1], 6.2% (inactive) in assay [3], 17.3% (inactive) in assay [8] and 14% (inactive) in [9]. Moreover, the inhibition of aggregation in [2] was 4.1% (inactive). In addition, the results for the nuclei count in [2] and in assay [3] were 102% and 121%, respectively. Besides, in assay [4], the fluorescence slope was -0.49 (inactive). The NADPH fluorescence slope in [5] was -9.6e-06 (inactive). The slope in assay [6] was 0.00458 (inactive). In [7], the compound was classed as inactive.

In the case of `O=C(CSc1nc2ccccc2o1)N1CCN(C(=O)c2ccco2)CC1`, the cell count in assay [1] was found to be 595. The inhibition is -11.5% (inactive) in assay [1], -19.5% (inactive) in assay [3], 3.77% (inactive) in assay [8] and 3.76% (inactive) in assay [9]. For the same compound, the inhibition of aggregation in assay [2] was 9.6% (inactive). Further, the nuclei count in assay [2] is 102%; in assay [3] it was 99.6%. Moreover, the fluorescence slope in [4] was -0.376 (inactive). For the same compound, the NADPH fluorescence slope in assay [5] was -5.7e-05 (inactive). Also, the slope in assay [6] was 0.00634 (inactive). The compound was called inactive in assay [7].

Regarding `CCOc1ccccc1C(=O)Nn1c(C2CCC2)nc2ccccc2c1=O`, in assay [1], the cell count was 292. The inhibition in assay [1] is -14% (inactive); in assay [3] it was -38.2% (inactive); in [8] it was 20.9% (inactive); in assay [9], 37.7% (inactive). In assay [2], the inhibition of aggregation was -21.7% (inactive). Moreover, the nuclei count in [2] is 7.3%; in assay [3], 98.8%. Also, the fluorescence slope in assay [4] was -0.467 (inactive). Moreover, the NADPH fluorescence slope in assay [5] was -5.5e-05 (inactive). The slope in assay [6] is 0.00459 (inactive). The compound was called inactive in assay [7].

As for `CCC(=O)Nc1ccc(NC(=O)c2ccccn2)cn1`, the cell count in assay [1] came to 778. Moreover, the inhibition is -11% (inactive) in [1], -9.1% (inactive) in assay [3], -3% (inactive) in [8] and 99.2% (active) in assay [9]. Moreover, the inhibition of aggregation in assay [2] is -6.5% (inactive). Moreover, the figures for the nuclei count in assay [2] and in [3] were 102% and 104%, respectively. In addition, the fluorescence slope in [4] is -0.402 (inactive). In addition, the NADPH fluorescence slope in assay [5] is -5.9e-05 (inactive). Moreover, the slope in assay [6] was 0.00517 (inactive). Besides, the outcome in [7] was inactive.

With `O=C(NC1CCS(=O)(=O)C1)OC1CCCCC1` (stereo not drawn), the cell count in [1] was found to be 419. In addition, the inhibition was -1.2% (inactive) in assay [1], -91.7% (inactive) in assay [3], 10.9% (inactive) in assay [8] and 3.54% (inactive) in assay [9]. In addition, the inhibition of aggregation in [2] is 2% (inactive). The nuclei count in assay [2] worked out at 111%; in assay [3], 105%. Moreover, the fluorescence slope in assay [4] was -0.468 (inactive). Also, in assay [5], the NADPH fluorescence slope was -5.2e-05 (inactive). Also, in assay [6], the slope was 0.0056 (inactive). Further, the compound was classed as inactive in [7].

In the case of `CCCNC(=O)c1cc(-c2ccco2)on1`, in [1], the cell count stood at 389. Besides, the inhibition in assay [1] is -3.9% (inactive); in [3] it was -11.4% (inactive); in assay [8] it was -19% (inactive); in [9], -154% (inactive). In assay [2], the inhibition of aggregation was -4.1% (inactive). For the same compound, the nuclei count came to 88.7% in assay [2] and 98.4% in assay [3]. For the same compound, the fluorescence slope in assay [4] was -0.39 (inactive). Also, in assay [5], the NADPH fluorescence slope was -4.2e-05 (inactive). Further, the slope in [6] is 0.0057 (inactive). In addition, the compound was classed as inactive in assay [7].

For the compound `COc1ccccc1-n1c(SCC(=O)NC(C)(C)C)nnc1-c1ccco1`, the cell count in assay [1] was determined as 662. Besides, the inhibition in assay [1] is -13.1% (inactive); in [3] it was -53% (inactive); in assay [8] it was 10.4% (inactive); in assay [9], 15.6% (inactive). For the same compound, the inhibition of aggregation in assay [2] is 6.2% (inactive). Also, the figures for the nuclei count in assay [2] and in assay [3] were 87.8% and 117%, respectively. The fluorescence slope in [4] was -0.504 (inactive). The NADPH fluorescence slope in [5] was -2.6e-05 (inactive). Also, the slope in [6] was 0.0043 (inactive). The outcome in [7] was inactive.

For `O=C(CSc1ccccc1C(=O)NCCCN1CCCC1=O)NCc1ccco1`, in [1], the cell count turned out to be 463. For the same compound, the inhibition was 3.8% (inactive) in [1], -81.8% (inactive) in [3], 11.7% (inactive) in assay [8] and 12.7% (inactive) in assay [9]. In addition, the inhibition of aggregation in [2] was -6.6% (inactive). The nuclei count in [2] amounted to 98.6%; in [3], 118%. Also, the fluorescence slope in assay [4] was -0.358 (inactive). Also, the NADPH fluorescence slope in assay [5] is -4.3e-05 (inactive). In [6], the slope was 0.00452 (inactive). In addition, the compound was called inactive in assay [7].

For `COc1ccc(-n2nc3cc(C)c(N)c(Br)c3n2)cc1`, the cell count in [1] was 336. For the same compound, the inhibition in [1] is -6.8% (inactive); in assay [3], -17.3% (inactive); in assay [8] it was -10.7% (inactive); in assay [9], -36.5% (inactive). Moreover, the inhibition of aggregation in assay [2] is 3.9% (inactive). In addition, the nuclei count came to 59.9% in assay [2] and 83.5% in assay [3]. Moreover, in [4], the fluorescence slope was -0.411 (inactive). In assay [5], the NADPH fluorescence slope was -4.9e-05 (inactive). Also, the slope in assay [6] was 0.00393 (inactive). For the same compound, the call in assay [7] was inactive.

For the compound `COc1ccc(C(NC(C)=O)c2ccc3cccnc3c2O)c(OC)c1` (stereo not drawn), the cell count in assay [1] amounted to 444. In addition, the inhibition was 2.1% (inactive) in assay [1], 23.6% (inactive) in assay [3], -12.8% (inactive) in assay [8] and 61.9% (active) in [9]. Besides, the inhibition of aggregation in [2] was -3% (inactive). The nuclei count in assay [2] amounted to 90.6%; in [3] it was 111%. Also, the fluorescence slope in assay [4] is -0.37 (inactive). In addition, the NADPH fluorescence slope in assay [5] is -5.8e-05 (inactive). Further, the slope in assay [6] is 0.00602 (inactive). The compound was called inactive in [7].
